In ChEMBL document CHEMBL4219078, “Discovery of DSP-1053, a novel benzylpiperidine derivative with potent serotonin transporter inhibitory activity and partial 5-HT1A receptor agonistic activity” (Bioorg Med Chem, 2018):
pIC50, pKi: −log10 of the molar value. Activity calls are given as the source filed them. The calls are words filed in the database; no cut-off is given here.

Assays:
[1] = target: T1, Sodium-dependent serotonin transporter (Homo sapiens, UniProt P31645); assay: Displacement of [3H]-citalopram from human SERT expressed in HEK293 cell membranes after 60 mins by liquid scintillation counting
Outline: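 Membranes from cells expressing human serotonin transporter; [3H]citalopram radioligand. Ki from IC50 via Cheng–Prusoff (radioligand concentration and Kd). Ki values are means of two or three independent experiments.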

[2] = target: CYP2D6 (Homo sapiens, UniProt P10635); assay: Drug metabolism in human liver microsomes assessed as CYP2D6-medited compound metabolism at 1 uM after 15 to 30 mins by LC-MS/MS analysis; format: ADME; conditions: read-out: Drug metabolism
Outline: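 Human liver microsomes (1 mg/mL) with 1 µM test substance and 3 mM NADPH (final) in 50 mM potassium phosphate, pH 7.4, at 37 °C; stopped after 15–30 min with 3 volumes methanol. Metabolic rate taken from slope, with and without 4 µM quinidine (final). The quinidine-resistant fraction was assigned to other enzymes; CYP2D6 contribution = total minus that fraction.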

[3] = tested on: Rattus norvegicus; assay: Increase in serotonin levels in Crlj:WI rat frontal cortex assessed as at 10 mg/kg, po administered as single dose at 3 hrs post perfusion by microdialysis relative to baseline control; format: functional, organism-based
Outline: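 Frontal cortex microdialysis in rats. Dialysate (10 µL per 5-min collection, at 20-min intervals) was injected automatically into HPLC for 5-HT. Oral dosing followed at least 3 h of perfusion, once baseline was stable, and sampling continued 3 h after dosing.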

[4] = target: T1, Sodium-dependent serotonin transporter; assay: Inhibition of human SERT expressed in CHO cells assessed as reduction in [3H]5-HT uptake preincubated for 10 mins followed by [3H]5-HT addition measured after 20 mins by liquid scintillation counting; format: cell-based
Outline: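 CHO cells stably expressing human serotonin transporter; compound or DMSO in reaction buffer pre-incubated with cells at 37 °C for 10 min, then [3H]5-HT plus compound added and incubated 37 °C for 20 min. Cells rinsed twice, lysed, radioactivity counted. IC50 values are means of at least three independent experiments.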

T1 sequence (P31645 whole entry): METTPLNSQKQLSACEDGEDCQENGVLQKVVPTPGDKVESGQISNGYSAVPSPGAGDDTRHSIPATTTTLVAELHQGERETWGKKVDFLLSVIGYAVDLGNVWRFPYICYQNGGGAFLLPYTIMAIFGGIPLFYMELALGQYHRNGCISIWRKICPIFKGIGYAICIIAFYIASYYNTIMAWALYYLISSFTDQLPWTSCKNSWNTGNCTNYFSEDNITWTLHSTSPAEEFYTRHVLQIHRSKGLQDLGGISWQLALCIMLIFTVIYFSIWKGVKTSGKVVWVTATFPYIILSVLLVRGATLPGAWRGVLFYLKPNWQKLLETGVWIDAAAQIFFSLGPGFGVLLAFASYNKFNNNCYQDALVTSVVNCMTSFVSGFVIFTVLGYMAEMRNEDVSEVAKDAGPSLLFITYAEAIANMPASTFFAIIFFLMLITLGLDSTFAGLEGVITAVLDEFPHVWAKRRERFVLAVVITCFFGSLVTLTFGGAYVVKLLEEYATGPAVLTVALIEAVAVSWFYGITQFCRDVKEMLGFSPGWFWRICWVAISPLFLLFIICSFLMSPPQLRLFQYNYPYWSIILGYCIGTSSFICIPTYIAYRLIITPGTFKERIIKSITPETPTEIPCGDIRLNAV
Chain of CYP2D6 (P10635 whole entry): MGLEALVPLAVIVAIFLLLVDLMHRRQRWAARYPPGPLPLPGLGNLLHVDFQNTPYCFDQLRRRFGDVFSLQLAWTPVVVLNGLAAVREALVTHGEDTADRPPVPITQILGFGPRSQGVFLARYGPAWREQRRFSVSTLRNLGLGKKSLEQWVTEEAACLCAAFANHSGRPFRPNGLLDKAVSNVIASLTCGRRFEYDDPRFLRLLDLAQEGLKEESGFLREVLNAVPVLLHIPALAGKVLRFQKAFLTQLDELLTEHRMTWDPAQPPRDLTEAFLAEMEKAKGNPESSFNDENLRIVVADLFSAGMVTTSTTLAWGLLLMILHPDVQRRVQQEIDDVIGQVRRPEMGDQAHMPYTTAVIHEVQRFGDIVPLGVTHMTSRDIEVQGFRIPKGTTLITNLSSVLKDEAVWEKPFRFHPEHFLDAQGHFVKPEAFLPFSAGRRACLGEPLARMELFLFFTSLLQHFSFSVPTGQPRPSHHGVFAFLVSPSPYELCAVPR

Row | Structure (SMILES) | pKi [1] | metabolised at 1 µM [2] [%] | pIC50 [4] | Activity [3]
1 | COCCOc1cc(CC2CCN(CCc3ccc4c(c3)OCCO4)CC2)ccc1Br | 8.62 | 55.6 | – | –
2 | COCCOc1cc(CC2CCN(CCc3ccc4c(c3)C(=O)CCO4)CC2)ccc1C(C)C | 6.61 | – | – | –
3 | COCCOc1cc(CC2CCN(CCc3ccc4c(c3)CCCO4)CC2)ccc1Br | 8.76 | 0 | – | –
4 | COCCOc1cccc(CC2CCN(CCc3cc4c(cc3Cl)OCCO4)CC2)c1Br | 7.13 | – | – | –
5 | COCCOc1cc(CC2CCN(CCc3ccc4c(c3)S(=O)(=O)CCO4)CC2)ccc1Br | 8.59 | 55.8 | – | –
6 | COCCOc1cc(CC2CCN(CCc3ccc4c(c3)C(=O)CCO4)CC2)ccc1Cl | 8.47 | 53.5 | 7.79 | –
7 | COCCOc1cc(CC2CCN(CCc3ccc4c(c3)C(=O)CCO4)CC2)ccc1C | 8.28 | 48.5 | 7.34 | –
8 | COCCOc1cc(Br)cc(CC2CCN(CCc3ccc4c(c3)OCCO4)CC2)c1 | 7.73 | 49.4 | – | –
9 | COCCOc1ccc(Br)c(CC2CCN(CCc3cc4c(cc3Cl)OCCO4)CC2)c1 | – | 86 | – | –
10 | COCCOc1cc(CC2CCN(CCc3ccc4c(c3)C(=O)CCO4)CC2)ccc1F | 6.95 | – | – | –
11 | COCCOc1cc(CC2CCN(CCc3ccc4c(c3)C(=O)CCO4)CC2)ccc1I | 9.39 | – | – | –
12 | COCCOc1cc(CC2CCN(CCc3ccc4c(c3)OCCC4=O)CC2)ccc1Br | 8.85 | 3.6 | – | –
13 | COCCOc1cc(CC2CCN(CCc3ccc4c(c3)C(=O)CCCO4)CC2)ccc1Br | 8.93 | 4.2 | – | –

Second part, led by results:

Row | pKi [1] | metabolised at 1 µM [2] [%] | pIC50 [4] | Structure (SMILES) | Activity [3]
14 | 8.27 | 14 | – | COCCOc1cc(Br)cc(CC2CCN(CCc3ccc4c(c3)C(=O)CCO4)CC2)c1 | –
15 | – | 0 | – | COCCOc1cc(CC2CCN(CCc3ccc4c(c3)C(=O)CCO4)CC2)ccc1Br | Active
16 | 9.17 | 11.8 | – | COCCOc1cc(CC2CCN(CCc3ccc4c(c3)C(=O)CCC4)CC2)ccc1Br | –
17 | 8.27 | 6.8 | – | COCCOc1cc(CC2CCN(CCc3ccc4c(c3)OCCC4)CC2)ccc1Br | –
18 | 6.69 | – | – | COCCOc1cccc(CC2CCN(CCc3ccc4c(c3)C(=O)CCO4)CC2)c1 | –
19 | 8.01 | 18.4 | – | CCc1ccc(CC2CCN(CCc3ccc4c(c3)C(=O)CCO4)CC2)cc1OCCOC | –
20 | 7.85 | 64.4 | – | COCCOc1cc(Br)cc(CC2CCN(CCc3cc4c(cc3Cl)OCCO4)CC2)c1 | –
21 | 8.07 | 36.4 | – | COCCOc1cc(CC2CCN(CCc3ccc4c(c3)C(O)CCO4)CC2)ccc1Br (stereo not given) | –
22 | 8.26 | 75.6 | – | COCCOc1cc(CC2CCN(CCc3cc4c(cc3Cl)OCCO4)CC2)ccc1Br | –
